Results published in ChEMBL document CHEMBL4196059, “Design, synthesis, and biological evaluation of stable β6.3-Helices: Discovery of non-hemolytic antibacterial peptides” (Eur J Med Chem, 2018).
≈ marks a conversion by molar mass, not a printed value. Calls of active or inactive are those of the source. The calls are words filed in the database; no cut-off is given here. Residues, ends and D or L forms follow the SMILES beside them.

Experiments:
[1] = molecular target: Lipid bilayer; assay: Binding affinity to POPC vesicles by surface plasmon resonance spectroscopy
How it was run: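 SPR on a dextran chip carrying immobilized POPC liposomes, with running buffer of 10 mM HEPES and 100 mM KCl at pH 7.4. Peptides in PBS were flowed at 25 μL/min at 10–1000 μM, with reference-subtracted response units. KD and Rmax were fitted from maximum response versus concentration. Regeneration used 20 mM CHAPS followed by fresh liposomes.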

[2] = system: Pseudomonas aeruginosa; assay: Growth inhibition of Pseudomonas aeruginosa ATCC 27853 at 32 ug/ml after 18 hrs; format: functional; conditions: ATCC 27853, 18 h, read-out: GI
How it was run: (§1)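 Mid-log cultures were prepared as above and seeded at 5×10^5 CFU/mL with compound at a final 32 μg/mL, then held static at 37 °C for 18 h. Growth was read as OD600. Percent inhibition was calculated against media-only and bacteria-only controls on the same plate.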

[3] = Hemolytic activity against human RBC at 12.5 uM after 1 hr by Drabkin's assay relative to control; format: ADME, cell-based, Erythrocyte; conditions: human red blood cells (erythrocytes), read-out: Activity
[4] = system: Staphylococcus aureus; assay: Growth inhibition of methicillin-resistant Staphylococcus aureus ATCC 43300 at 32 ug/ml after 18 hrs; format: functional; conditions: ATCC 43300, 18 h, read-out: GI
How it was run: (§2)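 Mid-log cultures in cation-adjusted Mueller Hinton broth were added at 5×10^5 CFU/mL to wells at a final compound concentration of 32 μg/mL. Plates stood at 37 °C for 18 h. Growth was read by OD600, and % inhibition was computed against media-only and untreated-bacteria controls.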

[5] = system: Cryptococcus neoformans; assay: Growth inhibition of Cryptococcus neoformans H99 ATCC 208821 at 32 ug/ml after 24 hrs by resazurin dye-based microspectrophotometric assay; format: functional; conditions: var. grubii H99 ATCC 208821, 24 h, read-out: GI
How it was run: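 Yeasts were grown 3 days on YPD agar at 30 °C, suspended from five colonies and diluted in YNB broth to a final 2.5×10^3 CFU/mL. Compound at a final 32 μg/mL; incubated 24 h at 35 °C without shaking. C. albicans was read at OD530. C. neoformans was read as OD600–570 after resazurin (0.001% final) and a further 2 h at 35 °C. Fluconazole was the standard.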

[6] = system: Escherichia coli; assay: Growth inhibition of Escherichia coli ATCC 25922 at 32 ug/ml after 18 hrs; format: functional; conditions: ATCC 25922, 18 h, read-out: GI; how it was run: as §1
[7] = Hemolytic activity against human RBC at 1.56 uM after 1 hr by Drabkin's assay relative to control; format: ADME, cell-based, Erythrocyte; conditions: human red blood cells (erythrocytes), read-out: Activity
[8] = Hemolytic activity against human RBC at 25 uM after 1 hr by Drabkin's assay relative to control; format: ADME, cell-based, Erythrocyte; conditions: human red blood cells (erythrocytes), read-out: Activity
[9] = system: Candida albicans; assay: Growth inhibition of Candida albicans ATCC 90028 at 32 ug/ml after 24 hrs by OD530 light-scattering microspectrophotometric method; conditions: ATCC 90028, 24 h, read-out: GI
[10] = Hemolytic activity against human RBC at 0.78 uM after 1 hr by Drabkin's assay relative to control; format: ADME, cell-based, Erythrocyte; conditions: human red blood cells (erythrocytes), read-out: Activity
[11] = Induction of pore formation in DOPC vesicles at 20 uM after 3 hrs by carboxyfluorescein dye leakage assay; conditions: in the assay text read “after 3 mins” for “after 3 hrs”
How it was run: (§3)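 POPC or DOPC liposomes were hydrated in 10 mM HEPES, 100 mM KCl, pH 7.4, containing 50 mM carboxyfluorescein. Size was checked by dynamic light scattering, and vesicles were used at 2.2×10^10 per mL. Peptide at 20 μM was equilibrated with vesicles for 3 min, and dye leakage was measured.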

[12] = system: Klebsiella pneumoniae; assay: Growth inhibition of multidrug-resistant Klebsiella pneumoniae ATCC 700603 at 32 ug/ml after 18 hrs; format: functional; conditions: ATCC 700603, 18 h, read-out: GI; how it was run: as §2
[13] = Hemolytic activity against human RBC at 50 uM after 1 hr by Drabkin's assay relative to control; format: ADME, cell-based, Erythrocyte; conditions: human red blood cells (erythrocytes), read-out: Activity
[14] = system: Acinetobacter baumannii; assay: Growth inhibition of Acinetobacter baumannii ATCC 19606 at 32 ug/ml after 18 hrs; format: functional; conditions: ATCC 19606 = CIP 70.34 = JCM 6841, 18 h, read-out: GI; how it was run: as §1
[15] = Hemolytic activity against human RBC at 6.25 uM after 1 hr by Drabkin's assay relative to control; format: ADME, cell-based, Erythrocyte; conditions: human red blood cells (erythrocytes), read-out: Activity
[16] = Hemolytic activity against human RBC at 0.39 uM after 1 hr by Drabkin's assay relative to control; format: ADME, cell-based, Erythrocyte; conditions: human red blood cells (erythrocytes), read-out: Activity
[17] = Hemolytic activity against human RBC at 3.125 uM after 1 hr by Drabkin's assay relative to control; format: ADME, cell-based, Erythrocyte; conditions: human red blood cells (erythrocytes), read-out: Activity
[18] = system: Erythrocyte; assay: Hemolytic activity against human RBC after 1 hr by Drabkin's assay; format: ADME, cell-based
[19] = system: Acinetobacter baumannii; assay: Antibacterial activity against Acinetobacter baumannii ATCC 19606 after 18 hrs by non-binding surface 96-well plate-based method; format: functional; conditions: ATCC 19606 = CIP 70.34 = JCM 6841, 18 h
How it was run: (§4)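 Strains grown in cation-adjusted Mueller Hinton broth at 37 °C for 12 h, diluted 40-fold and regrown 1.5–3 h to mid-log. Inoculum was 5×10^5 CFU/mL in 12-point dose response, in non-binding surface or polystyrene plates, in duplicate. Plates stood at 37 °C for 18 h. MIC was read by OD600.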

[20] = system: Escherichia coli; assay: Antibacterial activity against Escherichia coli ATCC 25922 after 18 hrs by polystyrene 96-well plate-based method; format: functional; conditions: ATCC 25922, 18 h; how it was run: as §4
[21] = Hemolytic activity against human RBC; format: ADME, cell-based, Erythrocyte; conditions: human red blood cells (erythrocytes)
[22] = system: Staphylococcus aureus; assay: Antibacterial activity against methicillin-resistant Staphylococcus aureus ATCC 43300 after 18 hrs by non-binding surface 96-well plate-based method; format: functional; conditions: ATCC 43300, 18 h; how it was run: as §4
[23] = system: Acinetobacter baumannii; assay: Antibacterial activity against Acinetobacter baumannii ATCC 19606 after 18 hrs by polystyrene 96-well plate-based method; format: functional; conditions: ATCC 19606 = CIP 70.34 = JCM 6841, 18 h
How it was run: (§5)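 Cultured in cation-adjusted Mueller Hinton broth at 37 °C for 12 h, diluted 40-fold and grown 1.5–3 h to mid-log. Seeded at 5×10^5 CFU/mL over a 12-point dose response in non-binding surface and polystyrene 96-well plates, duplicates (n=2). Incubated static at 37 °C for 18 h. MIC read from OD600 light scattering; colistin and vancomycin as standards.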

[24] = system: Staphylococcus aureus; assay: Antibacterial activity against methicillin-resistant Staphylococcus aureus ATCC 43300 after 18 hrs by polystyrene 96-well plate-based method; format: functional; conditions: ATCC 43300, 18 h; how it was run: as §4
[25] = system: Klebsiella pneumoniae; assay: Antibacterial activity against multidrug-resistant Klebsiella pneumoniae ATCC 700603 after 18 hrs by polystyrene 96-well plate-based method; format: functional; conditions: ATCC 700603, 18 h; how it was run: as §4
[26] = system: Lipid bilayer; assay: Induction of pore formation in POPC vesicles at 20 uM after 3 hrs by carboxyfluorescein dye leakage assay; conditions: in the assay text read “after 3 mins” for “after 3 hrs”; how it was run: as §3
[27] = system: Escherichia coli; assay: Antibacterial activity against Escherichia coli ATCC 25922 after 18 hrs by non-binding surface 96-well plate-based method; format: functional; conditions: ATCC 25922, 18 h; how it was run: as §5
[28] = system: Klebsiella pneumoniae; assay: Antibacterial activity against multidrug-resistant Klebsiella pneumoniae ATCC 700603 after 18 hrs by non-binding surface 96-well plate-based method; format: functional; conditions: ATCC 700603, 18 h; how it was run: as §4

Compound | Kd [1] | Rmax [1] | inhibition of growth at 32 µg/mL [2] | hemolysis at 1 h, 12.5 µM [3] | inhibition of growth at 32 µg/mL [4] | inhibition of growth at 32 µg/mL [5] | inhibition of growth at 32 µg/mL [6] | hemolysis at 1 h, 1.56 µM [7] | hemolysis at 1 h, 25 µM [8] | inhibition of growth at 32 µg/mL [9] | hemolysis at 1 h, 0.78 µM [10] | Activity [11] | inhibition of growth at 32 µg/mL [12] | hemolysis at 1 h, 50 µM [13] | inhibition of growth at 32 µg/mL [14] | hemolysis at 1 h, 6.25 µM [15] | hemolysis at 1 h, 0.39 µM [16] | hemolysis at 1 h, 3.125 µM [17] | Activity [18] | further results
CC(C)(C)OC(=O)[C@@H]1CCCN1C(=O)N1CCCN1C(=O)[C@@H]1CCCN1C(=O)N1CCCN1C(=O)[C@@H]1CCCN1C(=O)N1CCCN1C(=O)[C@@H]1CCCN1C(=O)N1CCCN1C(=O)[C@@H]1CCCN1C(=O)N1CCCN1C(=O)[C@@H]1CCCN1C(=O)N1CCCN1C(=O)[C@@H]1CCCN1C(=O)N1CCCN1C(=O)[C@@H]1CCCN1C(=O)N1CCCN1C(=O)OCc1ccccc1 | 2.58 mM | 2640 | -6.76% | -0.04% | 20.5% | -8.19% | -1.93% | -0.24% | -0.41% | 5.75% | 0.04% | inactive | -1.93% | -0.73% | 15.9% | -0.37% | 0.08% | -0.12% | Dose-dependent effect | 
CC(C)(C)OC(=O)N1CCC[C@H]1C(=O)N1CCCN1C(=O)N1CCC[C@H]1C(=O)N1CCCN1C(=O)N1CCC[C@H]1C(=O)N1CCCN1C(=O)N1CCC[C@H]1C(=O)N1CCCN1C(=O)N1CCC[C@H]1C(=O)N1CCCN1C(=O)N1CCC[C@H]1C(=O)N1CCCN1C(=O)N1CCC[C@H]1C(=O)N1CCCN1C(=O)N1CCC[C@H]1C(=O)N1CCCN1C(=O)OCc1ccccc1 | 0.44 mM | 632 | -8.18% | -0.17% | 20.7% | -3.43% | 5.27% | -0.04% | -0.23% | 2.92% | 0.15% | inactive | 5.27% | -0.42% | 17.8% | -0.11% | -0.04% | 0.02% | Dose-dependent effect | 
CC(C)C[C@@H](NC(=O)[C@H](C)NC(=O)CNC(=O)[C@@H](NC=O)C(C)C)C(=O)N[C@@H](C)C(=O)N[C@@H](C(=O)N[C@H](C(=O)N[C@@H](C(=O)N[C@@H](Cc1c[nH]c2ccccc12)C(=O)N[C@H](CC(C)C)C(=O)N[C@@H](Cc1c[nH]c2ccccc12)C(=O)N[C@H](CC(C)C)C(=O)N[C@@H](Cc1c[nH]c2ccccc12)C(=O)N[C@H](CC(C)C)C(=O)N[C@@H](Cc1c[nH]c2ccccc12)C(=O)NCCO)C(C)C)C(C)C)C(C)C (HELM PEPTIDE1{[O=C[*:2]].V.G.A.[dL].A.[dV].V.[dV].W.[dL].W.[dL].W.[dL].W.[OCCN[*:1]]}$$$$V2.0) |  |  | -6.36% | 66.1% | 24.9% | -0.81% | 11.1% | 74.8% | 52.8% | 8.67% | 59.4% |  | 11.2% | 48.5% | 6.51% | 87.2% | 5.43% | 84.7% | Dose-dependent effect | MIC [19]: > 50 µg/mL; MIC [20]: > 50 µg/mL; HC50 [21]: 5 µM; MIC [22]: > 50 µg/mL; MIC [23]: > 50 µg/mL; MIC [24]: 25 to 50 µg/mL (≈ 13.3 to 26.6 µM); MIC [25]: > 50 µg/mL; Activity [26]: 100%; MIC [27]: > 50 µg/mL; MIC [28]: > 50 µg/mL
